Source: ChEMBL document CHEMBL4387781, “Optimization of oxadiazole derivatives with a spirocyclic cyclohexane structure as novel GPR119 agonists” (Bioorg Med Chem Lett, 2019)
Active and inactive are the calls of the source. No cut-off for these calls is given here.

Columns and labels:
[1] = Protein binding in rat plasma; format: ADME, cell-free; details: read-out: PPB (converted)
[2] = Protein binding in human plasma; format: ADME, cell-free; details: read-out: PPB (converted)
[3] = target: T1, Glucose-dependent insulinotropic receptor (Homo sapiens, UniProt Q8TDV5); test: Agonist activity at recombinant human GPR119 expressed in HEK293 cells assessed as increase in intracellular cAMP accumulation measured after 30 mins; format: functional, cell-based
T1 sequence (Q8TDV5 whole entry): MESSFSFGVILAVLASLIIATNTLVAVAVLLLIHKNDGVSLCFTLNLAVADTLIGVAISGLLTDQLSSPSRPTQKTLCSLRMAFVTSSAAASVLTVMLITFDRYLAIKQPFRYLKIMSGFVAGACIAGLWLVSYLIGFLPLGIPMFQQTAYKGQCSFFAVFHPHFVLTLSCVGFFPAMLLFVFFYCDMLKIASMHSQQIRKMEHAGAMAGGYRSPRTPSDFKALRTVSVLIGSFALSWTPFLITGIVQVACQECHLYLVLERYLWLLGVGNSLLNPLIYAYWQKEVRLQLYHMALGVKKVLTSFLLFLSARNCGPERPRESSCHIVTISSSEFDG

[4] = target: T2, Glucose-dependent insulinotropic receptor (Homo sapiens) (UniProt Q8TDV5); test: Agonist activity at recombinant human GPR119 expressed in HEK293 cells assessed as increase in intracellular cAMP accumulation measured after 30 mins relative to oleoylethanolamide; format: functional, cell-based
T2 sequence (whole entry): T1 sequence (Q8TDV5 whole entry)

[5] = Stability in human liver microsomes assessed as parent compound remaining at 5 uM measured after 1 hr; format: ADME, Microsome; details: read-out: Stability
In short: (§1)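 Compound at 5 μM incubated 1 hour with human or rat liver microsomes (0.2 mg/mL); percent of parent remaining reported.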

[6] = Stability in rat liver microsomes assessed as parent compound remaining at 5 uM measured after 1 hr; format: ADME, Microsome; details: read-out: Stability; in short: as §1
Rattus norvegicus [7] = test: Hypoglycemic activity in Sprague-Dawley rat assessed as reduction in plasma insulin level at 1 to 3 mg/kg, po treated for 16 hrs prior to glucose stimulation and measured up to 1 hr by ELISA; format: functional, organism-based
In short: (§2)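 Overnight-fasted 7-week-old Sprague-Dawley rats dosed by oral gavage; 16 h later glucose 1 g/kg given intraperitoneally. Tail-vein blood drawn before and at 10, 30, 60 min after loading; glucose followed up to 2 h. Plasma glucose by automatic analyzer, insulin by rat insulin ELISA; glucose AUC calculated.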

Cytochrome P450 2C19 = Cytochrome P450 2C19 (Homo sapiens, UniProt P33261); test: Inhibition of CYP2C19 (unknown origin); format: ADME
Cytochrome P450 2C19, sequence (P33261 whole entry): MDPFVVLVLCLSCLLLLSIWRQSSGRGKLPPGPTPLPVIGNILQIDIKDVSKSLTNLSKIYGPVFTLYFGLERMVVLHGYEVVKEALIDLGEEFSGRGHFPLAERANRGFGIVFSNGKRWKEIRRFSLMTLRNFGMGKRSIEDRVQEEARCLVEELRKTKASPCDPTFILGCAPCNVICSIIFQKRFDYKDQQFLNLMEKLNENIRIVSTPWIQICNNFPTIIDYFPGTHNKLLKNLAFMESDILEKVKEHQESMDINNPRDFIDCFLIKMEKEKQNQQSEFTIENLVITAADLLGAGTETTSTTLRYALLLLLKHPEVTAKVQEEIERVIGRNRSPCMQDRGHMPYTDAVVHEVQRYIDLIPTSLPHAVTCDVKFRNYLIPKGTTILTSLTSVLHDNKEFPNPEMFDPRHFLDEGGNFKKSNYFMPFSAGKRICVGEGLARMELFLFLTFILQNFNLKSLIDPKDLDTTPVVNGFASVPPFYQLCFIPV

Rattus norvegicus [8] = test: Hypoglycemic activity in Sprague-Dawley rat assessed as reduction in plasma glucose level at 1 to 3 mg/kg, po treated for 16 hrs prior to glucose stimulation and measured up to 2 hrs by IPGTT; format: functional, organism-based; in short: as §2
[9] = Terminal half life in Sprague-Dawley rat at 1 mg/kg, iv; format: ADME, organism-based; details: in vivo, read-out: beta t1/2 (converted)
In short: (§3)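 Sprague-Dawley rats given 1 mg/kg intravenously or 3 mg/kg orally; t1/2β, CL, Vdss and MRT from IV dosing, oral bioavailability from PO dosing.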

Cytochrome P450 2C8 = target: T3, Cytochrome P450 2C8 (Homo sapiens, UniProt P10632); test: Inhibition of CYP2C8 (unknown origin); format: ADME
T3 sequence (P10632 whole entry): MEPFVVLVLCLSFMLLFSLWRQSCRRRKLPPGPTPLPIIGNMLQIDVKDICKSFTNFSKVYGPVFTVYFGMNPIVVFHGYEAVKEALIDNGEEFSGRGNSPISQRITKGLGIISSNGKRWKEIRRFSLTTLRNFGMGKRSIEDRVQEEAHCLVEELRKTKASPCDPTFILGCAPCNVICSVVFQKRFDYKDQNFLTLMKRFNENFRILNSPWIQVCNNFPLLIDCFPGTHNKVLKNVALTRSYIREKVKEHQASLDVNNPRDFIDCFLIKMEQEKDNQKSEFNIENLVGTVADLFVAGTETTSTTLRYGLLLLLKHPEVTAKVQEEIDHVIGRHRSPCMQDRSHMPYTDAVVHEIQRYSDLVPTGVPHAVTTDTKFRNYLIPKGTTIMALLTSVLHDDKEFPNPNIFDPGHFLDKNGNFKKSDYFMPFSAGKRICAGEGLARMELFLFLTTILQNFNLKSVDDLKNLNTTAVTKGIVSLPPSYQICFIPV

Cytochrome P450 1A2 = target: T4, Cytochrome P450 1A2 (Homo sapiens, UniProt P05177); test: Inhibition of CYP1A2 (unknown origin); format: ADME
T4 sequence (P05177 whole entry): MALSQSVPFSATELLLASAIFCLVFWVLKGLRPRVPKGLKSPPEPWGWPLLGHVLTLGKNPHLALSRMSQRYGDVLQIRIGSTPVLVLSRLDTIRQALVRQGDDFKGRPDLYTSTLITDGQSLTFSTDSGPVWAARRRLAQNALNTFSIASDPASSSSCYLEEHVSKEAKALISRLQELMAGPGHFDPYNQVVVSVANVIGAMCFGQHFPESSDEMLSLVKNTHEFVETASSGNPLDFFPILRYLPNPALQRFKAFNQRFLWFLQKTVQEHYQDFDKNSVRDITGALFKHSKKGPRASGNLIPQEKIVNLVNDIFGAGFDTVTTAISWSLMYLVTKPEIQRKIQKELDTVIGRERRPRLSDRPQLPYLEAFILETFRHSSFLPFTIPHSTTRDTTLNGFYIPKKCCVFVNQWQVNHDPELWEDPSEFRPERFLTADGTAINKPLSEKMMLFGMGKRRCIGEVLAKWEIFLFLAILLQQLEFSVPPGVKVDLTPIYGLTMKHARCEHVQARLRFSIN

Rattus norvegicus [10] = test: Effect on plasma insulin level in Sprague-Dawley rat at 1 to 3 mg/kg, po measured after 16 hrs by ELISA; format: ADME, organism-based; details: in vivo; in short: as §2
[11] = MRT in Sprague-Dawley rat at 1 mg/kg, iv; format: ADME, organism-based; details: in vivo; in short: as §3
Rattus norvegicus [12] = test: Hypoglycemic activity in Sprague-Dawley rat assessed as reduction in plasma glucose AUC at 3 mg/kg, po treated for 16 hrs prior to glucose stimulation and measured up to 2 hrs by IPGTT relative to control; format: functional; set-up: scale not given: the % may be the effect or the level left; in short: as §2
[13] = Oral bioavailability in Sprague-Dawley rat at 3 mg/kg; format: ADME, organism-based; details: in vivo; in short: as §3
Cytochrome P450 2D6 = Cytochrome P450 2D6 (Homo sapiens, UniProt P10635); test: Inhibition of CYP2D6 (unknown origin); format: ADME
Cytochrome P450 2D6, sequence (P10635 whole entry): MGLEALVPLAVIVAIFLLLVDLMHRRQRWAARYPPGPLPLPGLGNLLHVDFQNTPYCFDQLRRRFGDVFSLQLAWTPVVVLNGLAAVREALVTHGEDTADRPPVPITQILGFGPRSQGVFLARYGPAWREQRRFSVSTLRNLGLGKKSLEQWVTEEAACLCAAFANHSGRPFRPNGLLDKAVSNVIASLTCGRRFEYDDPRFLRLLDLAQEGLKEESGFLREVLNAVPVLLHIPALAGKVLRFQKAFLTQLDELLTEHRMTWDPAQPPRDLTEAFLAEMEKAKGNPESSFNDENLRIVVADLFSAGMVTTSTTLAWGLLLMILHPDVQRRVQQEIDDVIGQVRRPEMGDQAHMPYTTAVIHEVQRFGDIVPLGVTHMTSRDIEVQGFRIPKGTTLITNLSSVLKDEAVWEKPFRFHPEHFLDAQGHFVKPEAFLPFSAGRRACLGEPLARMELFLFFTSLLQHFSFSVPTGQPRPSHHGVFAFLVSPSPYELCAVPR

Cytochrome P450 3A4 = Cytochrome P450 3A4 (Homo sapiens, UniProt P08684); test: Inhibition of CYP3A4 (unknown origin); format: ADME
Cytochrome P450 3A4, sequence (P08684 whole entry): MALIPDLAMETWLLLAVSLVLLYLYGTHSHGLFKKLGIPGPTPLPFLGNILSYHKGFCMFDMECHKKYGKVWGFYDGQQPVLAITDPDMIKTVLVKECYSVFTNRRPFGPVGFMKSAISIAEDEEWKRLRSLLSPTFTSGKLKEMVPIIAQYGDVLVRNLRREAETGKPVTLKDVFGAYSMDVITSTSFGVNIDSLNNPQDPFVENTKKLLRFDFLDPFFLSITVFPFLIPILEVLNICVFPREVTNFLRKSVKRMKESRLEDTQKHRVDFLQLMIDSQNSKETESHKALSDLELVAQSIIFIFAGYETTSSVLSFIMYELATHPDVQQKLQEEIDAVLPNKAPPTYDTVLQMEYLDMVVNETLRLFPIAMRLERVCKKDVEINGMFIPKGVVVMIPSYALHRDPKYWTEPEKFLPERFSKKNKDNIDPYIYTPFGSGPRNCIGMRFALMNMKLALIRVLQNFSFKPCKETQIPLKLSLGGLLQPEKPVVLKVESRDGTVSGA

[14] = Clearance in Sprague-Dawley rat at 1 mg/kg, iv; format: ADME, organism-based; details: in vivo; in short: as §3
Cytochrome P450 2C9 = Cytochrome P450 2C9 (Homo sapiens, UniProt P11712); test: Inhibition of CYP2C9 (unknown origin); format: ADME
Cytochrome P450 2C9, sequence (P11712 whole entry): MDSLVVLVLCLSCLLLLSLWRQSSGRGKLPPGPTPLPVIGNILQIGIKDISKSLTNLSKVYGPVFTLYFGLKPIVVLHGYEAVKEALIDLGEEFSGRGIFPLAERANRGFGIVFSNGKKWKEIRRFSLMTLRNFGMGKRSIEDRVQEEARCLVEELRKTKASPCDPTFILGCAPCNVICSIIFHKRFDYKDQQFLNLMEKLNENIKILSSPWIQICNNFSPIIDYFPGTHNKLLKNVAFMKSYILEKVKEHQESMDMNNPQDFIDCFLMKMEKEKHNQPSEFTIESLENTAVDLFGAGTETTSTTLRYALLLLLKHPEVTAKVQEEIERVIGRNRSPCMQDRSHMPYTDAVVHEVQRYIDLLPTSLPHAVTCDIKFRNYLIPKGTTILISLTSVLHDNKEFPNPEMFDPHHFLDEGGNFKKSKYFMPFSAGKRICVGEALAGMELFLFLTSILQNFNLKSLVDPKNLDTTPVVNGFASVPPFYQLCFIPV

Rattus norvegicus [15] = test: Effect on plasma glucose level in Sprague-Dawley rat at 1 to 3 mg/kg, po measured after 16 hrs; format: ADME, organism-based; details: in vivo; in short: as §2
Rattus norvegicus [16] = test: Hypoglycemic activity in Sprague-Dawley rat assessed as reduction in plasma glucose AUC at 1 mg/kg, po treated for 16 hrs prior to glucose stimulation and measured up to 2 hrs by IPGTT relative to control; format: functional; set-up: scale not given: the % may be the effect or the level left; in short: as §2
[17] = Volume of distribution at steady state in Sprague-Dawley rat at 1 mg/kg, iv; format: ADME, organism-based; details: in vivo, read-out: Vdss; in short: as §3

EC50 [3] [nM]	%max [4] [%]	remaining at 1 h, 5 µM [5] [%]	remaining at 1 h, 5 µM [6] [%]	SMILES	also measured
5	109	65	83	C[C@@H](O[C@H]1CC[C@]2(CC1)COC(C)(C)C2)c1nc(-c2cc(F)c(CS(C)(=O)=O)c(F)c2)no1	fraction unbound [1]: 0.06; fraction unbound [2]: 0.035
6	112	98	98	C[C@@H](O[C@H]1CC[C@]2(CCC(F)(F)CO2)CC1)c1nc(-c2cc(F)c(CS(C)(=O)=O)c(F)c2)no1	Activity (Rattus norvegicus [7]): Active; IC50 (Cytochrome P450 2C19): > 50000 nM; Activity (Rattus norvegicus [8]): Active; half-life [9]: 5.1 h; IC50 (Cytochrome P450 2C8): > 50000 nM; IC50 (Cytochrome P450 1A2): > 50000 nM; Activity (Rattus norvegicus [10]): Non-Toxic; MRT [11]: 6.4 h; Activity (Rattus norvegicus [12]): 12%; bioavailability [13]: 43%; IC50 (Cytochrome P450 2D6): > 50000 nM; IC50 (Cytochrome P450 3A4): > 50000 nM; clearance [14]: 8.33 mL/min/kg; IC50 (Cytochrome P450 2C9): > 50000 nM; Activity (Rattus norvegicus [15]): Non-Toxic; Activity (Rattus norvegicus [16]): 10%; Vd [17]: 3.5 L/kg
27	106	97	91	C[C@@H](O[C@H]1CC[C@@]2(CC1)CC(F)(F)CCO2)c1nc(-c2cc(F)c(CS(C)(=O)=O)c(F)c2)no1	–
–	109	–	–	CC(O[C@H]1CC[C@]2(CC1)COC(C)(C)C2)c1nc(-c2ccc(S(C)(=O)=O)c(F)c2)no1 (mixture of isomers)	–
25	109	0	56	CC(O[C@H]1CC[C@]2(CCC(C)(C)CO2)CC1)c1nc(-c2ccc(CS(C)(=O)=O)c(F)c2)no1 (stereo partly specified)	–
301	77	–	–	C[C@@H](O[C@H]1CC[C@]2(CC1)COC(C)(C)C2)c1nc(-c2ccc(CS(C)(=O)=O)c(F)c2F)no1	–
31	115	15	55	CC(O[C@H]1CC[C@@]2(CC1)CC(C)(C)CO2)c1nc(-c2ccc(CS(C)(=O)=O)c(F)c2)no1 (stereo partly specified)	–
7	116	83	85	C[C@@H](O[C@H]1CC[C@@]2(CC1)CC(F)(F)CO2)c1nc(-c2cc(F)c(CS(C)(=O)=O)c(F)c2)no1	–
720	114	49	54	CC(O[C@H]1CC[C@]2(CCCO2)CC1)c1nc(-c2ccc(CS(C)(=O)=O)c(F)c2)no1 (stereo partly specified)	–
27	106	–	–	C[C@@H](O[C@H]1CC[C@]2(CC1)COC(C)(C)C2)c1nc(-c2ccc(CS(C)(=O)=O)c(F)c2)no1	–
2460	86	–	–	CC(O[C@H]1CC[C@]2(CC1)COC(C)(C)C2)c1nc(-c2ccc(C(=O)N(C)C)c(F)c2)no1 (mixture of isomers)	–
261	103	–	–	CC1(C)C[C@]2(CC[C@H](OCc3nc(-c4ccc(S(C)(=O)=O)c(F)c4)no3)CC2)CO1	–
64	118	–	–	C[C@@H](O[C@H]1CC[C@]2(CC1)COC(C)(C)C2)c1nc(-c2cc(F)c(CS(C)(=O)=O)cc2F)no1	–
86	112	39	64	CC(O[C@H]1CC[C@]2(CCCCO2)CC1)c1nc(-c2ccc(CS(C)(=O)=O)c(F)c2)no1 (stereo partly specified)	–
426	120	–	–	CC(O[C@H]1CC[C@]2(CC1)COC(C)(C)C2)c1nc(-c2ccc(CS(C)(=O)=O)cc2)no1 (mixture of isomers)	–
29	113	0	53	CC(O[C@H]1CC[C@@]2(CC1)CC(C)(C)CCO2)c1nc(-c2ccc(CS(C)(=O)=O)c(F)c2)no1 (stereo partly specified)	–
44	130	62	86	CC(O[C@H]1CC[C@]2(CC1)COC(C)(C)C2)c1nc(-c2ccc(CS(C)(=O)=O)c(F)c2)no1 (mixture of isomers)	–
69	131	–	–	CC(O[C@H]1CC[C@]2(CC1)COC(C)(C)C2)c1nc(-c2ccc(CC(=O)N(C)C)c(F)c2)no1 (mixture of isomers)	–
430	106	–	–	C[C@H](O[C@H]1CC[C@]2(CC1)COC(C)(C)C2)c1nc(-c2ccc(CS(C)(=O)=O)c(F)c2)no1	–
